For orientation: IC50 means the concentration needed to halve the response being measured. As a reminder, the inhibition is the change of the read-out against control, counted positive when it falls.

The text below walks through data of ChEMBL document CHEMBL1165949, “Dammaranes from Gynostemma pentaphyllum and synthesis of their derivatives as inhibitors of protein tyrosine phosphatase 1B” (Bioorg Med Chem, 2010).

Test [1] addresses T1, Tyrosine-protein phosphatase non-receptor type 2 (Homo sapiens, UniProt P17706).
T1 sequence (P17706 whole entry): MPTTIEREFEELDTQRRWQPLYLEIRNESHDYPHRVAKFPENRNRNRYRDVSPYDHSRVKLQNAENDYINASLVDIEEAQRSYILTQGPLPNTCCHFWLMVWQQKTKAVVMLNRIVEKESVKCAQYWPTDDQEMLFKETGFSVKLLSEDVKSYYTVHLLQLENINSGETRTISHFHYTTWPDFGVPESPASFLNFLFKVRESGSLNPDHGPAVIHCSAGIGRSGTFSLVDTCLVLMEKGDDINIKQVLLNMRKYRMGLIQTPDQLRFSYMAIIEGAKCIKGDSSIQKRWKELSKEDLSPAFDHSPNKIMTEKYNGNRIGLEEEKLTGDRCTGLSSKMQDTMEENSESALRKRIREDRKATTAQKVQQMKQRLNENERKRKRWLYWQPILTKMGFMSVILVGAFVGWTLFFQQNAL
Put plainly: Inhibition of TCPTP by pNPP hydrolase assay. The method in brief: (§1)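 Enzyme activity (PTP1B or TCPTP) was measured by hydrolysis of p-nitrophenyl phosphate (pNPP), with {4-[4-(4-oxalylphenoxymethyl)-benzyloxy]-phenyl}-oxo-acetic acid as the reference inhibitor. IC50 was derived by regression analysis and reported as mean ± SD of three replications.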

In test [2] the target is T2, Tyrosine-protein phosphatase non-receptor type 1 (Homo sapiens, UniProt P18031).
T2 sequence (P18031 whole entry): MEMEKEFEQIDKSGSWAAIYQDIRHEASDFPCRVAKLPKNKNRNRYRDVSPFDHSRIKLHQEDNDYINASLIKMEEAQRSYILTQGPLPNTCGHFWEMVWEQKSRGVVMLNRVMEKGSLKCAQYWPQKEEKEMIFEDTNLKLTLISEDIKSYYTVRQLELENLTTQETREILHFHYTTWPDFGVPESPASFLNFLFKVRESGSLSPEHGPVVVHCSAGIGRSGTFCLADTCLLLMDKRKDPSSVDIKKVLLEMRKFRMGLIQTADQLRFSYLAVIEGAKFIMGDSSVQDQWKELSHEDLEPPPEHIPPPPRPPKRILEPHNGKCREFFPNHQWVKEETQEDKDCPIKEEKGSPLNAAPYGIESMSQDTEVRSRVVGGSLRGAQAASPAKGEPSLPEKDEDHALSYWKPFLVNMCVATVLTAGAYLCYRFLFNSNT
Put plainly: Inhibition of PTP1B by pNPP hydrolase assay. The method, boiled down: as §1

Test [3] in a line: Selectivity ratio of IC50 for TCPTP to IC50 for PTP1B.
The target in test [4] is T3, Tyrosine-protein phosphatase non-receptor type 1 (Homo sapiens) (UniProt P18031).
T3 sequence (whole entry): T2 sequence (P18031 whole entry)
The test can be described thus: Inhibition of PTP1B at 20 uM by pNPP hydrolase assay.

Test [5] addresses T2, Tyrosine-protein phosphatase non-receptor type 1. The test can be described thus: Inhibition of PTP1B. The method, boiled down:
as §1

Turning to `CC(C)=C[C@@H]1C[C@](O)([C@H]2CC[C@@H]3[C@@H]2CC[C@H]2[C@@]3(C)CC[C@H]3C(C)(C)[C@@H](OC(=O)c4ccccn4)CC[C@]23C)C(=O)O1`, the IC50 in test [1] came out at 5.14 µM; in test [2], 2.36 µM.
The matching figures for `CC(C)=C[C@@H]1C[C@](O)([C@H]2CC[C@@H]3[C@@H]2CC[C@H]2[C@@]3(C)CC[C@H]3C(C)(C)[C@@H](OC(=O)c4ccc([N+](=O)[O-])cc4)CC[C@]23C)C(=O)O1`: 5.1 µM and 1.42 µM.
As to `CC(C)=C[C@@H]1C[C@](O)([C@H]2CC[C@@H]3[C@@H]2CC[C@H]2[C@@]3(C)CC[C@H]3C(C)(C)[C@@H](OC(=O)c4cccc(C(=O)O)c4)CC[C@]23C)C(=O)O1`, the IC50 in test [1] came to 1.62 µM; in test [2] it was 0.33 µM. In test [3], the Ratio IC50 came to 4.9.
Take `CC(=O)O[C@H]1CC[C@]2(C)[C@H]3CC[C@H]4[C@@H](CC[C@@H]4[C@@]4(O)C[C@@H](C=C(C)C)OC4=O)[C@]3(C)CC[C@H]2C1(C)C`: the IC50 in test [2] stood at 12.7 µM.
In the case of `CC(C)=C[C@@H]1C[C@](O)([C@H]2CC[C@@H]3[C@@H]2CC[C@H]2[C@@]3(C)CC[C@H]3C(C)(C)[C@@H](C(=O)c4ccccc4)CC[C@]23C)C(=O)O1`, the IC50 in test [1] came to 4.15 µM; in test [2], 2.75 µM.
In turn, `COc1ccc(CNC2CC[C@]3(C)[C@H]4CC[C@H]5[C@@H](CC[C@@H]5[C@@]5(O)C[C@@H](C=C(C)C)OC5=O)[C@]4(C)CC[C@H]3C2(C)C)cc1` (some centres undefined) yielded an inhibition in test [4] of 24%.
Turning to `CC(C)=C[C@@H]1C[C@](O)([C@H]2CC[C@@H]3[C@@H]2CC[C@H]2[C@@]3(C)CC[C@H]3C(C)(C)[C@@H](O)CC[C@]23C)C(=O)O1`, the IC50 came out at 11.3 µM in test [2] and 15.7 µM in test [5].
Regarding `CC(C)=C[C@@H]1C[C@](O)([C@H]2CC[C@@H]3[C@@H]2CC[C@H]2[C@@]3(C)CC[C@H]3C(C)(C)C(=O)CC[C@]23C)C(=O)O1`, the IC50 is 34.1 µM in test [1] and 13.1 µM in test [2].
The matching figures for `COc1cccc(C(=O)O[C@H]2CC[C@]3(C)[C@H]4CC[C@H]5[C@@H](CC[C@@H]5[C@@]5(O)C[C@@H](C=C(C)C)OC5=O)[C@]4(C)CC[C@H]3C2(C)C)c1`: 12 µM and 2.08 µM.
The matching figures for `CC(C)=C[C@@H]1C[C@](O)([C@H]2CC[C@@H]3[C@@H]2CC[C@H]2[C@@]3(C)CC[C@H]3C(C)(C)[C@@H](OC(=O)c4ccc(C(=O)O)c([N+](=O)[O-])c4)CC[C@]23C)C(=O)O1`: 1.22 µM and 0.5 µM.
In turn, `CC(C)=C[C@@H]1C[C@](O)([C@H]2CC[C@@H]3[C@@H]2CC[C@H]2[C@@]3(C)CC[C@H]3C(C)(C)C(NCc4ccc([N+](=O)[O-])cc4)CC[C@]23C)C(=O)O1` (some centres undefined) registered an IC50 in test [2] of 6.58 µM.
In the case of `COc1ccccc1C(=O)O[C@H]1CC[C@]2(C)[C@H]3CC[C@H]4[C@@H](CC[C@@H]4[C@@]4(O)C[C@@H](C=C(C)C)OC4=O)[C@]3(C)CC[C@H]2C1(C)C`, the IC50 in test [1] was 4.05 µM; in test [2] it was 1.9 µM.
In the same order, the values of `CC(C)=C[C@@H]1C[C@](O)([C@H]2CC[C@@H]3[C@@H]2CC[C@H]2[C@@]3(C)CC[C@H]3C(C)(C)[C@@H](OC(=O)c4ccc([N+](=O)[O-])cc4[N+](=O)[O-])CC[C@]23C)C(=O)O1` are 2.87 µM and 1.62 µM.
The matching figures for `CCC(=O)[C@H]1CC[C@]2(C)[C@H]3CC[C@H]4[C@@H](CC[C@@H]4[C@@]4(O)C[C@@H](C=C(C)C)OC4=O)[C@]3(C)CC[C@H]2C1(C)C`: 14.7 µM and 4.6 µM.
In the same order, the values of `COc1ccc(C(=O)O[C@H]2CC[C@]3(C)[C@H]4CC[C@H]5[C@@H](CC[C@@H]5[C@@]5(O)C[C@@H](C=C(C)C)OC5=O)[C@]4(C)CC[C@H]3C2(C)C)cc1` are 3.9 µM and 2.61 µM.
`CCCCC(=O)[C@H]1CC[C@]2(C)[C@H]3CC[C@H]4[C@@H](CC[C@@H]4[C@@]4(O)C[C@@H](C=C(C)C)OC4=O)[C@]3(C)CC[C@H]2C1(C)C`: the IC50 in test [1] amounted to 11.8 µM; in test [2] it was 4.14 µM.
In the same order, the values of `CC(C)=C[C@@H]1C[C@](O)([C@H]2CC[C@@H]3[C@@H]2CC[C@H]2[C@@]3(C)CC[C@H]3C(C)(C)[C@@H](OC(=O)c4ccccc4[N+](=O)[O-])CC[C@]23C)C(=O)O1` are 3.38 µM and 1.96 µM.
Regarding `CC(C)=C[C@@H]1C[C@](O)([C@H]2CC[C@@H]3[C@@H]2CC[C@H]2[C@@]3(C)CC[C@H]3C(C)(C)[C@@H](OC(=O)c4cccc([N+](=O)[O-])c4)CC[C@]23C)C(=O)O1`, the results for the IC50 in test [1] and in test [2] were 2.26 µM and 1.7 µM, respectively.
Turning to `CC(C)=C[C@H]1C[C@@](O)([C@H]2CC[C@@H]3[C@@H]2CC[C@H]2[C@@]3(C)CC[C@H]3C(C)(C)[C@@H](O)CC[C@]23C)C(=O)O1`, the figures for the IC50 in test [2] and in test [5] were 9.6 µM and 5.3 µM, respectively.
Molecule `CC(C)=C[C@@H]1C[C@](O)([C@H]2CC[C@@H]3[C@@H]2CC[C@H]2[C@@]3(C)CC[C@H]3C(C)(C)C(NCc4cc(F)cc(F)c4)CC[C@]23C)C(=O)O1` (some centres undefined) returned an IC50 in test [2] of 11.6 µM.
As for `CC(C)=C[C@@H]1C[C@](O)([C@H]2CC[C@@H]3[C@@H]2CC[C@H]2[C@@]3(C)CC[C@H]3C(C)(C)[C@@H](OC(=O)c4ccc(C(=O)O)cc4)CC[C@]23C)C(=O)O1`, the figures for the IC50 in test [1] and in test [2] were 0.97 µM and 0.27 µM, respectively.
